Screening results deposited in PubChem by several laboratories.
Most compounds without a hit are left out; they make up all but 3.8% or so of the library.
RAM inhibit – inhibitors of the yeast RAM network; S. cerevisiae dse1pr::URA3 reporter, 5-FOA growth OD615, 2 d; analog-sensitive cbk1-as2 kinase mutant strain; inhibition, % at 50 µM; 190,000 tested, 1.8% active;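 active means inhibition above a set limit, 3 SD over mean compound inhibition, cut at about 8.4% in these data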;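 further: inhibition rescues growth on 5-FOA so higher OD means more RAM inhibition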
Measles CPE – protection of cells from measles virus. Measles virus-infected cells, CPE protection, absorbance. protection (pct of control), % at 4 µM. 140,000 tested, 1.5% active. AID 841; in the data active means protection mostly above about 24%, no sharp cut-off; inactive means mostly below about 26%
BB579 growth dn – yeast BB579 growth reduction in restrictive medium; inhibition, % at 10 µM; AID 804; S. cerevisiae BB579 growth, OD615, 48 h; 140,000 tested, 0.51% active;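 active means inhibition above a set limit, 3 SD over the mean compound inhibition, cut at about 44% in these data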
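System: Saccharomyces cerevisiae DeaD strain BB579, replicative lifespan model yeast. Buffer or medium: restrictive glucose-based CSMM-D medium. Doses: one dose, 10 µM compound with 0.25% DMSO. Timing: 4 h preincubation and 48 h exposure at 30 °C. Detection: turbidity as optical density at 615 nm. Benchmarks: amphotericin B 10 µg/mL, positive.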
Yeast life ext – extends the lifespan of yeast. inhibition of the nicotinamide effect, % at 10 µM. S. cerevisiae growth with nicotinamide, OD615; deaD strain in restrictive glucose medium. 130,000 tested, 0.68% active;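 active means inhibition above a set limit, placed 3 SD over the median of all compounds, cut at about 26% in these data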
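Test system: DeaD-strain S. cerevisiae / Buffer or medium: restrictive glucose medium / Also added: nicotinamide 1.5 mM / Doses: one concentration, 10 µM, DMSO 0.25% / Schedule: 48 h at 30 °C / Signal: OD615 measurement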
SDO1 yeast rescue – compounds rescuing growth of sdo1-depleted yeast, bone marrow failure model; z-score at 10 µM; 140,000 tested, 0.21% active; S. cerevisiae sdo1-depleted JHY4D growth rescue, OD600 30 h; stronger effect = higher value; pdr5 snq2 efflux-pump mutant strain;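 active means z-score above 3 at both the 24 hr and the 30 hr optical density reads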
Of the large screens only hits and unclear results are named; the others gave an inactive call.

CC1CCCCN1C(=O)Cn1cc(/C=C2/C(=O)Nc3ccccc32)c2ccccc21 (stereo not given)	RAM inhibit 9.4
O=C(NCC1CCCO1)c1c(O)c2cccc3c2n(c1=O)CC3 (stereo not given)	Measles CPE 55.4
COc1cc(CNc2ccc(CNc3ncn[nH]3)cc2)ccc1OCC(=O)NC(C)(C)C	none
O=C(Nc1nc(COc2ccccc2)cs1)C12CC3CC(CC(C3)C1)C2	RAM inhibit 9.4
CCSc1nc(C2CC2)cc(-c2ccco2)c1C#N	RAM inhibit 10.4
CCOC(=O)c1sc(NC(=O)CSc2nnc(Cc3ccccc3)o2)c(C(=O)OCC)c1C	RAM inhibit 8.9
Cn1ccs/c1=N\C(=O)Nc1cccc(Cl)c1	none (no result: Measles CPE, BB579 growth dn, Yeast life ext, SDO1 yeast rescue)
CCN(Cc1ccccc1)C(=O)c1ccc(CNS(=O)(=O)c2ccc(C)cc2)cc1	RAM inhibit 11
CC(=O)c1cccc(NC(=O)COC(=O)c2n[nH]c3ccccc23)c1	none (no result: Measles CPE, BB579 growth dn, Yeast life ext, SDO1 yeast rescue)
CCOC(=O)c1c(C)[nH]c(C(=O)C(C)OC(=O)c2cccc(OCc3c(C)noc3C)c2)c1C (stereo not given)	Measles CPE 76.5
COc1cccc(C(=O)CC(=O)C(=O)Nc2cc(Cl)c(OC)cc2OC)c1	none (no result: Measles CPE, BB579 growth dn, Yeast life ext, SDO1 yeast rescue)
CC(C)(C)c1cc[n+](CC(=O)Nc2cc(C(F)(F)F)ccc2N2CCOCC2)cc1	none (no result: Measles CPE, BB579 growth dn, Yeast life ext, SDO1 yeast rescue)
COCCn1c(SCC(=O)N2CCC(C)CC2)nc2ccccc2c1=O	none
O=C(Cc1ccc(Cl)cc1)Nc1ccc(SC(F)F)cc1	none
CN1CCN(CC(O)(c2ccc(Cl)cc2)c2ccc(Cl)cc2)CC1	none (no result: Measles CPE, BB579 growth dn, Yeast life ext, SDO1 yeast rescue)
CCOC(=O)C(C)(C)N(Cc1ccc(Cl)cc1)S(=O)(=O)c1ccc(Cl)c([N+](=O)[O-])c1	RAM inhibit 9.4
COc1cccc(CNC(=O)Nc2cccs2)c1	Measles CPE 44.4
COC(=O)c1c(NC(=S)Nc2ccc(C(=O)N3CCOCC3)cc2)sc2c1CCC2	none (no result: Measles CPE, BB579 growth dn, Yeast life ext, SDO1 yeast rescue)
COc1ccc(OCCC(=O)OCc2c(C)noc2C)cc1	Measles CPE 35.1
CC(C)CN(CC(C)C)c1nnc(N)s1	Measles CPE 28.4
Cc1cc(C)n(/N=C/c2ccc(C(C)C)cc2)c(=O)c1C#N	none
O=c1cc(-c2ccccc2)n(S(=O)(=O)c2ccccc2)o1	BB579 growth dn 79.6
COc1ccc(-c2cc(C)nc3c(-c4ccccc4)cnn23)cc1	RAM inhibit 9.0 (no result: Measles CPE, BB579 growth dn, Yeast life ext, SDO1 yeast rescue)
O=C(c1ccco1)N(CCC(c1ccccc1)c1ccco1)Cc1ccc(F)cc1 (stereo not given)	Measles CPE 37
CC(C)N(C(=S)Nc1cc(S(=O)(=O)N2CCOCC2)ccc1Cl)c1ccccc1	Yeast life ext 40
Cc1ccccc1OCC(=O)Nc1ccccc1-c1ccccc1NC(=O)COc1ccccc1C	RAM inhibit 9.4
CS(=O)(=O)N(Cc1ccc(C(=O)NCc2ccco2)cc1)c1ccccc1	Measles CPE 34.3
O=C(Nc1cc(C(F)(F)F)ccc1Cl)C(Sc1nnc(-c2cccs2)o1)c1ccccc1 (stereo not given)	none
CCOC(=O)CC(NC(=O)Cn1nnc(-c2ccccc2F)n1)c1ccc(OC)cc1 (stereo not given)	RAM inhibit 9.7 (no result: Measles CPE, BB579 growth dn, Yeast life ext, SDO1 yeast rescue)
Cc1ccc(-c2noc(CCC(=O)N(C)c3ccccc3C)n2)cc1	none
C[C@H](NC(=O)c1ccccc1Cl)C(=O)OC(C(=O)Nc1cc(C(F)(F)F)ccc1Cl)c1ccccc1 (stereo not given in full)	Measles CPE 58.0
CN(C)CCCNC(=O)c1cc(C(=O)C2CCCCC2)c[nH]1	none (no result: Measles CPE, BB579 growth dn, Yeast life ext, SDO1 yeast rescue)
CCOC(=O)c1ccc2c(c1)C1C=CCC1C(C(=O)O)N2 (stereo not given)	RAM inhibit 9.7
CCOCCCNC(=O)c1cc(Sc2ccc(C)cc2)nc2ccccc12	RAM inhibit 10.9
CCCCCNC(=O)CSC1=N/C(=C\c2ccc(Cl)c(Cl)c2)C(=O)N1CC	Measles CPE 41.3
CCSc1nc(C2CC2)cc(-c2cccs2)c1C#N	none
O/N=C/c1ccn(-c2ccc(Br)cc2)c1	none (no result: Measles CPE, BB579 growth dn, Yeast life ext, SDO1 yeast rescue)
O=C(Nc1ccc(OC(F)F)c(Cl)c1)Nc1ccc2c(c1)OCO2	Measles CPE 41.4
CCCCN(CC)CCNC(=O)c1nn(-c2ccc(OC)cc2)c(=O)c2c1c1ccccc1n2C	none (no result: Measles CPE, BB579 growth dn, Yeast life ext, SDO1 yeast rescue)
Cc1ccccc1C(=O)NC1CCN(CC(=O)Nc2c(C)cccc2C)CC1	Measles CPE 38.8 (no result: Yeast life ext)
COc1cccc(OC)c1OCC(C)CNCC1CCCO1 (stereo not given)	none
COc1ccccc1CNC(=O)c1csc(Cc2ccc(Cl)cc2)n1	RAM inhibit 8.7
O=C(c1ccccn1)N1N=C2/C(=C/c3ccccc3)CCCC2C1c1ccccc1 (stereo not given)	none
Cc1cc(C)c2c(NC(N)=S)n[nH]c2n1	none (no result: Measles CPE, BB579 growth dn, Yeast life ext, SDO1 yeast rescue)
O=C(c1ccccc1)N1CCCC(C(=O)N2CCCCCC2)C1 (stereo not given)	none
Cc1ccc(N2CCOCC2)c2c1C(=O)c1ccccc1C2=O	BB579 growth dn 63
COc1ccc(C(=O)C2CCCN(Cc3ccc(Sc4nncn4C)o3)C2)cc1F (stereo not given)	none (no result: Measles CPE, BB579 growth dn, Yeast life ext, SDO1 yeast rescue)
CC1CC1c1ccc(/C=C(\C#N)C(=O)Nc2cc(Cl)ccc2Cl)o1 (stereo not given)	RAM inhibit 8.7 (no result: Measles CPE)
COc1cccc(OCCNC(=O)c2cc([N+](=O)[O-])cc([N+](=O)[O-])c2)c1	none (no result: Measles CPE, BB579 growth dn, Yeast life ext, SDO1 yeast rescue)
O=C(/C=C/c1ccccc1Cl)c1ccccc(=O)c1O	BB579 growth dn 99
Cc1ccc(C)c(N2CCN(S(=O)(=O)c3c(C)noc3/C=C/N(C)C)CC2)c1	Yeast life ext 35.8
O=C(NCc1ccco1)C(=O)NCC1OCCN1S(=O)(=O)c1ccc(Cl)cc1 (stereo not given)	none
O=C(Nc1cc(C(F)(F)F)ccc1N1CCCCC1)c1ccc(Br)o1	RAM inhibit 10.7
Cc1ccc(Cn2nnc3c(=O)[nH]c(C4CCCN(S(=O)(=O)c5ccccc5)C4)nc32)cc1 (stereo not given)	Measles CPE 46
COc1ccc(C2CC(c3ccccc3)=NN2S(=O)(=O)c2ccc(C)cc2)c(OC)c1 (stereo not given)	none
CCOc1ccc(C(C)=O)cc1Cn1nc(C(=O)O)c2ccccc2c1=O	Measles CPE 50.4
Cc1ccc(/C=C/C(=O)c2ccccc(=O)c2O)c(C)c1	BB579 growth dn 99
Cc1cc2cc(CNC(=O)c3ccc(S(=O)(=O)N4CCCCC4)cc3)ccc2[nH]1	Measles CPE 35
CCOC(=O)C1CCCN(c2ccc(NC(=O)c3snc4c(=O)[nH]cnc34)cc2)C1 (stereo not given)	none
CCOC(=O)c1ccc(NC(=O)CN2C(=O)C(CC)SC(CC)C2=O)cc1 (stereo not given)	RAM inhibit 9.6
CCOC(=O)c1ccc(NC(=S)N(CCCN2CCCCCC2)Cc2ccco2)cc1	Measles CPE 49.0
CCCCCCCCCS(=O)(=O)N/N=C/c1cccc([N+](=O)[O-])c1	RAM inhibit 8.7
CCOc1ccc2nc(NCCNC(=O)Nc3cccc(C)c3)c(C#N)cc2c1	none
CC(C)c1nnc(NC(=O)c2cccc(NC(=O)C(F)(F)F)c2)s1	none (no result: Measles CPE, BB579 growth dn, Yeast life ext, SDO1 yeast rescue)
COc1ccccc1NC(=S)NC(=O)c1c(-c2ccccc2Cl)noc1C	none (no result: Measles CPE, BB579 growth dn, Yeast life ext, SDO1 yeast rescue)
COc1ccc(-c2cc(C(F)(F)F)nc(N3CCCCCC3)n2)cc1	RAM inhibit 8.7
